In PubChem BioAssay AID624066 (The Scripps Research Institute Molecular Screening Center, 2012):
Where “and” joins values, the source holds several entries; their conditions need not be identical. Equal values may be shown once. Calls of active or inactive are those of the source.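 Rule for the calls: active = IC50 of 10 µM or lower; inactive = IC50 above 10 µM.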

These compounds were tested against Insulin-degrading enzyme (Homo sapiens) (UniProt P14735) (assay: fluorescent artefact check on IDE activity – biochemical, fluorogenic FRET1 peptide, fluorescence, powder samples, artefact control for IDE inhibitor project, late-stage follow-up (AID 624066)). Conditions: recombinant IDE.
Insulin-degrading enzyme (Homo sapiens), sequence (P14735 whole entry, looked up): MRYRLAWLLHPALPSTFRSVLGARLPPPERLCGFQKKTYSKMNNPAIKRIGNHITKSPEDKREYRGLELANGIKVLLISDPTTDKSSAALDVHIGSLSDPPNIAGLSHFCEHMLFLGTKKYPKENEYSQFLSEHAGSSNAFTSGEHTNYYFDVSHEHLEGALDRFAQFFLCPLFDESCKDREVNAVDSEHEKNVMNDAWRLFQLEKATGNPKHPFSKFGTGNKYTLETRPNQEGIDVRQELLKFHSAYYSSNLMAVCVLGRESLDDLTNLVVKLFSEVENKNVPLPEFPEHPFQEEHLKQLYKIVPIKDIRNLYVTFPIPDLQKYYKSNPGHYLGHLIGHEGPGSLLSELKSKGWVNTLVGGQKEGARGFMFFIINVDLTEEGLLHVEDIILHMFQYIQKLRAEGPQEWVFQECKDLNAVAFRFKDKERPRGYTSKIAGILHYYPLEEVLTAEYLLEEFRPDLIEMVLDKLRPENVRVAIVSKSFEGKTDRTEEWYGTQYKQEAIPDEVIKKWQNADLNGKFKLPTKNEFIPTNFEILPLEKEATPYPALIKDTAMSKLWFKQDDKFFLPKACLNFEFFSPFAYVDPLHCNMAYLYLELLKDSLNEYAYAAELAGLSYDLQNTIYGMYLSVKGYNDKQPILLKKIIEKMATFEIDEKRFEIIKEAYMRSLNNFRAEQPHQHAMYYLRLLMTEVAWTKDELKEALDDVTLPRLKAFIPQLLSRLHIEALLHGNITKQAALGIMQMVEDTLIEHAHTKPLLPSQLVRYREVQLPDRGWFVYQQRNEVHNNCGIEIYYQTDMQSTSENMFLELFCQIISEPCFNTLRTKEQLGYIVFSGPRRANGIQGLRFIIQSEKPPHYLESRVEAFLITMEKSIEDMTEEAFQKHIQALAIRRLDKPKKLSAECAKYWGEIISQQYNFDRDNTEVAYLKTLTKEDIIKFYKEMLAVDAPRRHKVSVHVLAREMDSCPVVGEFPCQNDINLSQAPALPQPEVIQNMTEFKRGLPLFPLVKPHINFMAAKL
Method in brief: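 Test system: purified recombinant wild-type IDE / Quantity: IDE at 1 nM final, roughly EC80 / Incubation: continuous kinetic reading every 2 min over 2 h at 22 °C / Signal: fluorescence, ex 335 nm, em 385 nm / Evaluation: IC50 from percent activity of hydrolysis rate / Benchmarks: high DMSO only, low no enzyme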
COc1ccc(C(=O)N2CCCN(C(=O)C3CCc4ccccc4O3)CC2)cc1OC (stereo unspecified) was tested, and the IC50 was > 10 µM (inactive). COc1ccc(C(=O)N2CCN(C(=O)C3CCc4ccccc4O3)CC2)cc1OC (stereo unspecified) was tested, and the IC50 was > 10 µM (inactive). Compound COc1cccc(-c2nnc(SCc3nc4ccccc4[nH]3)n2Cc2ccco2)c1 has an IC50 of 6.4 µM. COc1ccc(C(=O)N2CCN(C(=O)C3COc4ccccc4O3)CC2)cc1OC (stereo unspecified) was tested, and the IC50 was 1.2 µM and > 10 µM (inactive) and > 100 µM (inactive). For Cn1c(SCc2nc3ccccc3[nH]2)nnc1-c1cccc(Cl)c1, the IC50 was > 100 µM (inactive). For COc1ccc(C(=O)N2CCCN(C(=O)C3COc4ccccc4C3)CC2)cc1OC (stereo unspecified), the IC50 was > 10 µM (inactive). For O=C(C1CC1)N1CCN(c2ccnc3cc(Cl)ccc23)CC1, the IC50 was > 100 µM (inactive). In the case of Clc1cccc(-c2nnc(SCc3nc4ccccc4[nH]3)n2-c2ccccc2)c1, the IC50 is reported as “inactive”. Cc1ccc(C)c(N2C(=N)S/C(=C\c3ccc(-c4ccccc4C(=O)O)o3)C2=O)c1 was tested, and the IC50 was “inactive”. In the case of O=C(c1ccc2c(c1)OCO2)N1CCCN(C(=O)C2CCc3ccccc3O2)CC1 (stereo unspecified), the IC50 is reported as > 10 µM (inactive). For O=C(Nc1cccc(C(F)(F)F)c1)c1csc(-c2ccccc2)n1, the IC50 was > 100 µM (inactive). In the case of O=C(c1ccc2c(c1)OCCO2)N1CCCN(C(=O)C2CCc3ccccc3O2)CC1 (stereo unspecified), the IC50 is reported as > 10 µM (inactive). COc1ccc(C(=O)N2CCCN(C(=O)C3COc4ccccc4O3)CC2)cc1OC (stereo unspecified) was tested, and the IC50 was > 10 µM (inactive). O=C(CSc1nnc(-c2cccc(Cl)c2)n1Cc1ccco1)Nc1ccc2c(c1)OCCO2 was tested, and the IC50 was > 100 µM (inactive). In the case of O=C(Nc1cc(C(F)(F)F)cc(C(F)(F)F)c1)c1csc(-c2ccncc2)n1, the IC50 is reported as > 100 µM (inactive). O=C(c1ccc2c(c1)OCO2)N1CCCN(C(=O)C2COc3ccccc3O2)CC1 (stereo unspecified) was tested, and the IC50 was > 10 µM (inactive). For O=C(c1ccc2c(c1)OCCO2)N1CCN(C(=O)C2COc3ccccc3O2)CC1 (stereo unspecified), the IC50 was > 10 µM (inactive). O=C(CSc1nnc(-c2cccc(Cl)c2)n1Cc1ccco1)Nc1ccccc1C(F)(F)F was tested, and the IC50 was > 100 µM (inactive). COc1ccc(NC(=O)CSc2nnc(CN3CCOCC3)n2C)cc1Cl was tested, and the IC50 was > 100 µM (inactive). For O=C(c1ccc2c(c1)OCO2)N1CCN(C(=O)C2COc3ccccc3O2)CC1 (stereo unspecified), the IC50 was > 10 µM (inactive). With O=C(CSc1nnc(-c2cccc(Cl)c2)n1Cc1ccco1)c1ccc2ccccc2c1 the IC50 was > 100 µM (inactive). For Cc1ccc(-c2nc(C(=O)Nc3cccc(C(F)(F)F)c3)cs2)cc1, the IC50 was > 100 µM (inactive). For Cc1nc(-c2cccnc2)sc1C(=O)Nc1cccc(C(F)(F)F)c1, the IC50 was > 100 µM (inactive). In the case of O=C(c1ccc2c(c1)OCCO2)N1CCCN(C(=O)C2COc3ccccc3C2)CC1 (stereo unspecified), the IC50 is reported as > 10 µM (inactive). With O=C(Nc1cccc(C(F)(F)F)c1)c1csc(-c2cccc(C(F)(F)F)c2)n1 the IC50 was > 100 µM (inactive). In the case of Cn1c(=O)c(C(=O)CN2CCCc3ccccc32)c(N)n(Cc2ccccc2)c1=O, the IC50 is reported as 0.4 µM. With O=C(Nc1cccc(C(F)(F)F)c1)c1csc(-c2ccncc2)n1 the IC50 was 5 µM. For O=C(c1ccc2c(c1)OCCO2)N1CCN(C(=O)C2CCc3ccccc3O2)CC1 (stereo unspecified), the IC50 was > 10 µM (inactive). With Cc1ccc(NC(=O)CSc2nnc(-c3cccc(Cl)c3)n2Cc2ccco2)c(C)c1 the IC50 was > 100 µM (inactive). Compound O=C(O)c1ccccc1NS(=O)(=O)c1cccc(-n2sc3ccccc3c2=O)c1 has an IC50 of 5 µM. For O=C(Nc1cccc(C(F)(F)F)c1)c1csc(Cc2cccc(C(F)(F)F)c2)n1, the IC50 was > 100 µM (inactive). With O=C(Nc1ccc2oc(-c3cccnc3)nc2c1)c1ccc2c(c1)OCCO2 the IC50 was > 100 µM (inactive). In the case of Nc1c(C(=O)Nc2nccs2)sc2nc(-c3cccs3)cc(C(F)(F)F)c12, the IC50 is reported as > 100 µM (inactive). For O=C(c1ccc2c(c1)OCO2)N1CCN(C(=O)[C@H]2COc3ccccc3O2)CC1, the IC50 was > 10 µM (inactive). For O=C(c1ccc2c(c1)OCO2)N1CCN(C(=O)C2CCc3ccccc3O2)CC1 (stereo unspecified), the IC50 was > 10 µM (inactive). For CCN(CC)c1ccc(/C=C2\C(=N)N3N=C(CC(=O)N4CCOCC4)SC3=NC2=O)cc1, the IC50 was > 100 µM (inactive). In the case of COc1ccc(C(=O)N2CCN(C(=O)C3COc4ccccc4C3)CC2)cc1OC (stereo unspecified), the IC50 is reported as > 10 µM (inactive). In the case of O=C(c1ccc2c(c1)OCCO2)N1CCN(C(=O)C2COc3ccccc3C2)CC1 (stereo unspecified), the IC50 is reported as > 10 µM (inactive). In the case of O=C(c1ccc2c(c1)OCCO2)N1CCCN(C(=O)C2COc3ccccc3O2)CC1 (stereo unspecified), the IC50 is reported as > 10 µM (inactive). With O=C(c1ccc2c(c1)OCO2)N1CCN(C(=O)C2COc3ccccc3C2)CC1 (stereo unspecified) the IC50 was > 10 µM (inactive). For O=C(c1ccc2c(c1)OCO2)N1CCN(C(=O)[C@@H]2COc3ccccc3O2)CC1, the IC50 was > 10 µM (inactive). With COc1ccc(-c2nc(C(=O)Nc3cccc(C(F)(F)F)c3)cs2)cc1 the IC50 was > 100 µM (inactive). For O=C(c1ccc2c(c1)OCO2)N1CCCN(C(=O)C2COc3ccccc3C2)CC1 (stereo unspecified), the IC50 was > 10 µM (inactive). Work on O=c1c2ccccc2sn1-c1cc(S(=O)(=O)N2CCOCC2)ccc1N1CCOCC1 yielded an IC50 of 0.2 µM. CCOc1ccc2[nH]c3c(N4CCN(C(=O)c5ccco5)CC4)ncnc3c2c1 was tested, and the IC50 was “inactive”. For CC(Sc1nnc(-c2cccnc2)n1-c1ccccc1F)C(=O)N1CCCc2ccccc21 (stereo unspecified), the IC50 was > 100 µM (inactive). For Cc1cccc(-c2nnc(SCc3nc4ccccc4[nH]3)n2Cc2ccco2)c1, the IC50 was 9 µM and 6.4 µM. In the case of Cc1c(CCC(=O)NCCCn2ccnc2)c(=O)oc2cc3oc4c(c3cc12)CCCC4, the IC50 is reported as 5 µM. For COc1cc(/C=C2\SC(=S)N(NC(C)=O)C2=O)ccc1OC(=O)c1ccco1, the IC50 was > 10 µM (inactive). Clc1cccc(-c2nnc(SCc3nc4ccccc4[nH]3)n2Cc2ccco2)c1 gave an IC50 of 5 µM. For O=C(CSc1nnc(-c2cccc(Cl)c2)n1Cc1ccco1)Nc1ccc2cn[nH]c2c1, the IC50 was > 100 µM (inactive).
